Test results from ChEMBL document CHEMBL5357024, “MDM2 Antagonist Idasanutlin Reduces HDAC1/2 Abundance and Corepressor Partners but Not HDAC3” (ACS Med Chem Lett, 2024).

Tests used:
Format in all cases: cell-based
[1] = target: T1, E3 ubiquitin-protein ligase Mdm2/Histone deacetylase 1 (Homo sapiens) (UniProt Q00987+Q13547); test: PROTAC activity at MDM2/HDAC1 in human HCT-116 cells assessed as decrease in HDAC1 abundance by measuring remaining activity at 0.1 uM measured after 24 hrs by Western blot analysis (reference value: 100%)
Method in brief: (§1)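 HCT116 cells seeded in six-well plates for 24 h, then exposed 24 h to compound (0.01–10 μM) or DMSO in fresh medium. Lysis in Tris-HCl/NaCl/NP-40/Triton X-100 with protease inhibitor. Bradford-normalised 30 μg protein per lane. Quantitative Western blot used specific HDAC1, HDAC2, HDAC3, LSD1 or Sin3a antibodies with IRDye secondaries. Abundance compared with DMSO, n = 2 replicates.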

[2] = target: T2, E3 ubiquitin-protein ligase Mdm2/Histone deacetylase 2 (Homo sapiens) (UniProt Q00987+Q92769); test: PROTAC activity at MDM2/HDAC2 in human HCT-116 cells assessed as decrease in HDAC2 abundance by measuring remaining activity at 10 uM measured after 24 hrs by Western blot analysis (reference value: 100%); method in brief: as §1
[3] = target: T3, E3 ubiquitin-protein ligase Mdm2/Histone deacetylase 3 (Homo sapiens) (UniProt Q00987+O15379); test: PROTAC activity at MDM2/HDAC3 in human HCT-116 cells assessed as reduction in HDAC3 abundance by measuring remaining activity at 1 uM measured after 24 hrs by Western blot analysis (reference value: 100%)
Method in brief: (§2)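 HCT116 cells in DMEM with 10% FBS and glutamine/penicillin/streptomycin at 37 °C, 5% CO2. Seeded 4 × 10^5 cells/well, after 24 h treated 24 h with DMSO or compound in fresh medium. Lysed in Tris-HCl/NaCl/NP-40/Triton X-100 buffer with protease inhibitor, Bradford-quantified, 30 μg protein per lane. Quantitative Western blot with specific HDAC1/2/3 antibodies, IRDye secondaries, infrared imaging, versus DMSO. n = 2 replicates.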

[4] = target: T3, E3 ubiquitin-protein ligase Mdm2/Histone deacetylase 3 (Homo sapiens); test: PROTAC activity at MDM2/HDAC3 in human HCT-116 cells assessed as reduction in HDAC3 abundance by measuring remaining activity at 10 uM measured after 24 hrs by Western blot analysis (reference value: 100%); method in brief: as §2
[5] = target: T2, E3 ubiquitin-protein ligase Mdm2/Histone deacetylase 2 (Homo sapiens); test: PROTAC activity at MDM2/HDAC2 in human HCT-116 cells assessed as induction of HDAC2 degradation by Western blot analysis; conditions: dose 0.01-10 µM
[6] = target: T1, E3 ubiquitin-protein ligase Mdm2/Histone deacetylase 1 (Homo sapiens); test: PROTAC activity at MDM2/HDAC1 in human HCT-116 cells assessed as decrease in HDAC1 abundance by measuring remaining activity at 0.025 uM measured after 24 hrs by Western blot analysis (reference value: 100%); method in brief: as §1
[7] = target: T1, E3 ubiquitin-protein ligase Mdm2/Histone deacetylase 1 (Homo sapiens); test: PROTAC activity at MDM2/HDAC1 in human HCT-116 cells assessed as decrease in HDAC1 abundance by measuring remaining activity at 0.05 uM measured after 24 hrs by Western blot analysis (reference value: 100%); method in brief: as §1
[8] = target: T1, E3 ubiquitin-protein ligase Mdm2/Histone deacetylase 1 (Homo sapiens); test: PROTAC activity at MDM2/HDAC1 in human HCT-116 cells assessed as decrease in HDAC1 abundance by measuring remaining activity at 0.5 uM measured after 24 hrs by Western blot analysis (reference value: 100%); method in brief: as §1
[9] = target: T1, E3 ubiquitin-protein ligase Mdm2/Histone deacetylase 1 (Homo sapiens); test: PROTAC activity at MDM2/HDAC1 in human HCT-116 cells assessed as decrease in HDAC1 abundance by measuring remaining activity at 5 uM measured after 24 hrs by Western blot analysis (reference value: 100%); method in brief: as §1
[10] = target: T2, E3 ubiquitin-protein ligase Mdm2/Histone deacetylase 2 (Homo sapiens); test: PROTAC activity at MDM2/HDAC2 in human HCT-116 cells assessed as decrease in HDAC2 abundance by measuring remaining activity at 0.01 uM measured after 24 hrs by Western blot analysis (reference value: 100%); method in brief: as §1
[11] = target: T2, E3 ubiquitin-protein ligase Mdm2/Histone deacetylase 2 (Homo sapiens); test: PROTAC activity at MDM2/HDAC2 in human HCT-116 cells assessed as decrease in HDAC2 abundance by measuring remaining activity at 0.05 uM measured after 24 hrs by Western blot analysis (reference value: 100%); method in brief: as §1
[12] = target: T2, E3 ubiquitin-protein ligase Mdm2/Histone deacetylase 2 (Homo sapiens); test: PROTAC activity at MDM2/HDAC2 in human HCT-116 cells assessed as decrease in HDAC2 abundance by measuring remaining activity at 0.5 uM measured after 24 hrs by Western blot analysis (reference value: 100%); method in brief: as §1
[13] = target: T3, E3 ubiquitin-protein ligase Mdm2/Histone deacetylase 3 (Homo sapiens); test: PROTAC activity at MDM2/HDAC3 in human HCT-116 cells assessed as reduction in HDAC3 abundance by measuring remaining activity at 0.01 uM measured after 24 hrs by Western blot analysis; method in brief: as §1
[14] = target: T3, E3 ubiquitin-protein ligase Mdm2/Histone deacetylase 3 (Homo sapiens); test: PROTAC activity at MDM2/HDAC3 in human HCT-116 cells assessed as reduction in HDAC3 abundance by measuring remaining activity at 0.05 uM measured after 24 hrs by Western blot analysis; method in brief: as §2
[15] = target: Lysine-specific histone demethylase 1A (Homo sapiens) (UniProt O60341); test: Induction of LSD1 degradation in human HCT-116 cells assessed as reduction in LSD1 abundance by measuring remaining activity at 0.025 uM measured after 24 hrs by Western blot analysis (reference value: 100%); method in brief: as §1

T3 sequence (O15379 whole entry, looked up): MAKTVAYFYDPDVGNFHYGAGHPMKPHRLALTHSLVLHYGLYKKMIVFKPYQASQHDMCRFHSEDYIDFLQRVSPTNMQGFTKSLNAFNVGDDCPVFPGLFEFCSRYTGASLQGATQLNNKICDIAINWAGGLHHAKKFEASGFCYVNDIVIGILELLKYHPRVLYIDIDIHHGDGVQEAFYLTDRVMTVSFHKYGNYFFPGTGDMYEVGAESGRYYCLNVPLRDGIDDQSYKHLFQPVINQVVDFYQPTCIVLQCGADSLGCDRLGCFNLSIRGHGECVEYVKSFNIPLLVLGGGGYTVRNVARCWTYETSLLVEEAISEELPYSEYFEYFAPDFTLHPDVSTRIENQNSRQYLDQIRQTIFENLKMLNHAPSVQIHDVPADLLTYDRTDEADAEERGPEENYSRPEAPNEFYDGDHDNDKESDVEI
T3 sequence (Q00987 whole entry, looked up): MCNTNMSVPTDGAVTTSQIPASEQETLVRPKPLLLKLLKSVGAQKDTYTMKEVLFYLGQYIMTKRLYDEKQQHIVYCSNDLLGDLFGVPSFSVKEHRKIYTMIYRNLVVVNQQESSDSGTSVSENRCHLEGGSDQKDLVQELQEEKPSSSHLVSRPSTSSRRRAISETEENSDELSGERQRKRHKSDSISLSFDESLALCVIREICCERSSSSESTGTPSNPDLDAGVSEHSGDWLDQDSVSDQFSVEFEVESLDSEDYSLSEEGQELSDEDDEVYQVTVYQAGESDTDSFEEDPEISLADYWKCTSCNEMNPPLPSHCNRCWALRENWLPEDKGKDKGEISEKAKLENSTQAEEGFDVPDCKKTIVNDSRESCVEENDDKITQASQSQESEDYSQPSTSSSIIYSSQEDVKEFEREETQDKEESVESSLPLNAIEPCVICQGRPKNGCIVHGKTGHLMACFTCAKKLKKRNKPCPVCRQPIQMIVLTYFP
T2 sequence (Q00987 whole entry, looked up): as above
T2 sequence (Q92769 whole entry, looked up): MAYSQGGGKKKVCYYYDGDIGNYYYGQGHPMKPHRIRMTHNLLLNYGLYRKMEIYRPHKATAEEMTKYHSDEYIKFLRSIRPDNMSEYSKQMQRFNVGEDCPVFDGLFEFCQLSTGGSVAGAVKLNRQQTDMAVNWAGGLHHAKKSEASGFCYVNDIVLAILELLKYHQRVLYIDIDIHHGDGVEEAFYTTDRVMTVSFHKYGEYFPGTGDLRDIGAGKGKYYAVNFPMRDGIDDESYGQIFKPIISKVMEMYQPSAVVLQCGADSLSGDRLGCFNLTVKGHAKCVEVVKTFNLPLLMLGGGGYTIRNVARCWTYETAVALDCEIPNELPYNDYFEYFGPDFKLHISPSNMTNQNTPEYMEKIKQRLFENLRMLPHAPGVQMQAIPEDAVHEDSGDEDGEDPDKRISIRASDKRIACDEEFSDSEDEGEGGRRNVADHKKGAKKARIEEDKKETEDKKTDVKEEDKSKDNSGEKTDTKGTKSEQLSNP
T1 sequence (Q00987 whole entry, looked up): as the sequence (Q00987 whole entry, looked up) above
T1 sequence (Q13547 whole entry, looked up): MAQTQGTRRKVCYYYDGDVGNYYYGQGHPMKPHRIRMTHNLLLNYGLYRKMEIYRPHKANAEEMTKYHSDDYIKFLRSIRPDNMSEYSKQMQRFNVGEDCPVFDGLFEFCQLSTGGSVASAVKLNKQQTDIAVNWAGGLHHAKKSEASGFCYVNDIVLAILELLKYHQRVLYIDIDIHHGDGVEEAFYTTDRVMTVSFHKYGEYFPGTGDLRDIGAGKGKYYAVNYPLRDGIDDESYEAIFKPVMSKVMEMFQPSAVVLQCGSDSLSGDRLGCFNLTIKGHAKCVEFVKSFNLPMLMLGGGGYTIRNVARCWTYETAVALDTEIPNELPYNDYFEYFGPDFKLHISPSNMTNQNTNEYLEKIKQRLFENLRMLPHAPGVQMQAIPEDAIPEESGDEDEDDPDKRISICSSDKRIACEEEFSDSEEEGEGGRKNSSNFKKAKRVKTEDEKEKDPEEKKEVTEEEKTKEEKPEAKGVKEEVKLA

Activity [1]: 84%
Activity [2]: 54%
Activity [3]: 104%
Activity [4]: 91%
Activity [5]: Dose-Dependent Effect
Activity [6]: 94%
Activity [7]: 88%
Activity [8]: 67%
Activity [9]: 41%
Activity [10]: 97%
Activity [11]: 90%
Activity [12]: 89%
Activity [13]: 98%
Activity [14]: 105%
Activity [15]: 102%
SMILES: COc1cc(C(=O)NCCOCCOCCOCCOCCC(=O)Nc2ccc(C(=O)Nc3ccccc3N)cc2)ccc1NC(=O)[C@@H]1N[C@@H](CC(C)(C)C)[C@](C#N)(c2ccc(Cl)cc2F)[C@H]1c1cccc(Cl)c1F
